# Source: ChEMBL document CHEMBL4130549, “Synthesis and bioactivities study of new antibacterial peptide mimics: The dialkyl cationic amphiphiles” (Eur J Med Chem, 2018)
# The source made the active and inactive calls. The calls are words filed in the database; no cut-off is given here.
# Tests used:
# [1] = test system: Staphylococcus aureus; assay: Antibiofilm activity against Staphylococcus aureus ATCC 29213 assessed as bacterial cell viability in biofilm at 2 ug/ml after 24 hrs (reference value: 21.9 log10CFU/ml); type: functional
# In short: (§1)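 Mid-log cells at ~10⁵ CFU/mL grown stationary in 96-well plates (S. aureus in MHB for 24 h; E. coli in M9 with 0.02% casamino acids and 0.5% glycerol for 72 h). After washing, biofilms exposed 24 h at 37 °C to 2-128 µg/mL; detached with trypsin-EDTA, serially plated, viability given as log10 CFU/well against an untreated control.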
# [2] = test system: Staphylococcus aureus; assay: Antibiofilm activity against Staphylococcus aureus ATCC 29213 assessed as bacterial cell viability in biofilm at 4 ug/ml after 24 hrs (reference value: 21.9 log10CFU/ml); type: functional; in short: as §1
# [3] = Selectivity index, ratio of HC50 for sheep RBC to MIC for Staphylococcus aureus ATCC 29213; type: toxicity; details: sheep red blood cells (erythrocytes), read-out: Selectivity Index
# In short: (§2)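 HC50 from sheep RBC lysis: 5% RBC suspension exposed 1 h at 37 °C to a 5120–10 µg/mL series, with A540 of supernatant scaled to 0.1% Triton X-100. MIC by CLSI broth microdilution in cation-adjusted MHB, ~10^6 CFU/mL, 256–0.5 µg/mL, 37 °C for 16–20 h, duplicates with at least two repeats.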
# [4] = Selectivity index, ratio of HC50 for sheep RBC to MIC for Escherichia coli ATCC 25922; type: toxicity; details: sheep red blood cells (erythrocytes), read-out: Selectivity Index; in short: as §2
# [5] = test system: Staphylococcus aureus; assay: Bactericidal activity against Staphylococcus aureus ATCC 29213 assessed as time required to kill early exponential phase at 8 ug/ml by time kill assay; type: functional
# In short: (§3)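 Overnight culture diluted 1:10,000 in MHB and shaken at 37 °C, 225 rpm, for 2 h (early exponential) or 5 h (late exponential), then exposed to compound at 6× and 8× MIC in tubes at 37 °C, 225 rpm. Samples (100 µL) taken at intervals, pelleted, resuspended in PBS, and ten-fold dilutions plated on MHA overnight at 37 °C for CFU/mL. Biological replicates.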
# [6] = test system: Staphylococcus aureus; assay: Bactericidal activity against Staphylococcus aureus ATCC 29213 assessed as time required to kill early exponential phase at 6 ug/ml by time kill assay; type: functional; in short: as §3
# [7] = test system: Staphylococcus aureus; assay: Bactericidal activity against Staphylococcus aureus ATCC 29213 assessed as time required to kill late exponential phase at 6 to 8 ug/ml by time kill assay; type: functional; in short: as §3
# [8] = test system: Escherichia coli; assay: Bactericidal activity against Escherichia coli ATCC 25922 assessed as time required to kill early exponential phase at 12 to 16 ug/ml by time kill assay; type: functional
# [9] = test system: Escherichia coli; assay: Bactericidal activity against Escherichia coli ATCC 25922 assessed as time required to kill late exponential phase at 12 to 16 ug/ml by time kill assay; type: functional
# [10] = test system: Staphylococcus aureus; assay: Antibiofilm activity against Staphylococcus aureus ATCC 29213 assessed as bacterial cell viability in biofilm at 8 ug/ml after 24 hrs (reference value: 21.9 log10CFU/ml); type: functional; in short: as §1
# [11] = test system: Staphylococcus aureus; assay: Antibiofilm activity against Staphylococcus aureus ATCC 29213 assessed as bacterial cell viability in biofilm at 16 ug/ml after 24 hrs (reference value: 21.9 log10CFU/ml); type: functional; in short: as §1
# [12] = test system: Staphylococcus aureus; assay: Antibiofilm activity against Staphylococcus aureus ATCC 29213 assessed as bacterial cell viability in biofilm at 64 ug/ml after 24 hrs (reference value: 21.9 log10CFU/ml); type: functional; in short: as §1
# [13] = test system: Staphylococcus aureus; assay: Antibiofilm activity against Staphylococcus aureus ATCC 29213 assessed as bacterial cell viability in biofilm at 128 ug/ml after 24 hrs (reference value: 21.9 log10CFU/ml); type: functional; in short: as §1
# [14] = test system: Escherichia coli; assay: Antibiofilm activity against Escherichia coli ATCC 25922 assessed as bacterial cell viability in biofilm at 8 ug/ml after 24 hrs (reference value: 25.9 log10CFU/ml); type: functional; in short: as §1
# [15] = test system: Escherichia coli; assay: Antibiofilm activity against Escherichia coli ATCC 25922 assessed as bacterial cell viability in biofilm at 16 ug/ml after 24 hrs (reference value: 25.9 log10CFU/ml); type: functional; in short: as §1
# [16] = test system: Escherichia coli; assay: Antibiofilm activity against Escherichia coli ATCC 25922 assessed as bacterial cell viability in biofilm at 32 ug/ml after 24 hrs (reference value: 25.9 log10CFU/ml); type: functional; in short: as §1
# [17] = test system: Escherichia coli; assay: Antibiofilm activity against Escherichia coli ATCC 25922 assessed as bacterial cell viability in biofilm at 64 ug/ml after 24 hrs (reference value: 25.9 log10CFU/ml); type: functional; in short: as §1
# [18] = test system: Escherichia coli; assay: Antibiofilm activity against Escherichia coli ATCC 25922 at 8 to 128 ug/ml after 72 hrs by crystal violet staining based assay; type: functional, organism-based
# In short: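 Biofilms grown in 24-well plates for about 72 h at 37 °C, treated, stained with 1.0% crystal violet, rinsed, dried, dye taken up in 95% ethanol for 1 h at room temperature, then photographed.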
# [19] = test system: Escherichia coli; assay: Antibiofilm activity against Escherichia coli ATCC 25922 after 24 hrs by turbidity method; type: functional
# In short: (§4)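 MBEC: biofilms grown 24 h at 37 °C from 1:1000-diluted exponential-phase culture; planktonic cells removed, twofold dilutions in fresh medium added for 24 h at 37 °C, then fresh medium alone for 24 h recovery. MBEC is the lowest concentration with no visible turbidity.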
# [20] = test system: Staphylococcus aureus; assay: Antibiofilm activity against Staphylococcus aureus ATCC 29213 after 24 hrs by turbidity method; type: functional; in short: as §4
# [21] = test system: Escherichia coli; assay: Antibiofilm activity against Escherichia coli ATCC 25922 after 24 hrs by crystal violet staining method; type: functional
# In short: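 MBIC: twofold dilutions in MHB inoculated with 1:1000-diluted exponential-phase culture (10⁸ CFU/mL), 24 h at 37 °C. Wells rinsed, stained 10 min with 0.1% crystal violet, dye dissolved in ethanol, OD540 read; MBIC80 taken from dose–response versus untreated wells.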
# [22] = test system: Escherichia coli; assay: Ratio of MBEC to MIC for Escherichia coli ATCC 25922 after 24 hrs; type: functional
# In short: (§5)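 For MBEC, biofilms grown 24 h at 37 °C from a 1:1000 dilution of exponential-phase culture, washed, exposed 24 h to two-fold compound dilutions in fresh medium, then recovered 24 h in medium alone; MBEC is the lowest concentration with no turbidity. MIC by CLSI broth microdilution in cation-adjusted MHB, ~10^6 CFU/mL inoculum, 37 °C, 16–20 h.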
# [23] = test system: Staphylococcus aureus; assay: Ratio of MBEC to MIC for Staphylococcus aureus ATCC 29213; type: functional; in short: as §5
# [24] = test system: Escherichia coli; assay: Antibacterial activity against Escherichia coli ATCC 25922 after 20 serial passages measured after 16 to 20 hrs by broth microdilution method; type: functional, organism-based
# In short: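 Sub-MIC serial passaging: after an initial broth microdilution MIC, cells grown at MIC/2 were transferred into a new MIC assay after each 24 h incubation, for 20 passages. MIC was plotted against days to follow resistance development. Passaging controls were norfloxacin for S. aureus and colistin for E. coli.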
compound,measurement,setting,value
CCCCCCCCCN(CCCCCCCCC)C(=O)[C@@H](N)CCCCN.Cl.Cl,Activity,[1],19.9 log10CFU
same,Activity,[2],18.6 log10CFU
same,selectivity ratio,[3],133
same,selectivity ratio,[4],66.5
same,Time,[5],0.5 h
same,Time,[6],120 min
same,Time,[7],6 h
same,Time,[8],0.5 h
same,Time,[9],1 h
same,Activity,[10],11.9 log10CFU
same,Activity,[11],11.5 log10CFU
same,Activity,[12],7.9 log10CFU
same,Activity,[13],7.6 log10CFU
same,Activity,[14],8.4 log10CFU
same,Activity,[15],4.1 log10CFU
same,Activity,[16],2.1 log10CFU
same,Activity,[17],0.3 log10CFU
same,Activity,[18],Active
same,MBEC,[19],128 µg/mL
same,MBEC,[20],64 µg/mL
same,MBIC80,[21],53.9 µg/mL
same,MBIC90,[21],73.6 µg/mL
same,Ratio,[22],64
same,Ratio,[23],64
same,Activity,[24],Active
